ChEMBL document CHEMBL1131111, “Synthesis and anti-HIV-1 activity of novel 2,3-dihydro-7H-thiazolo[3,2-a]pyrimidin-7-ones” (1998)

Experiments:
Format in all cases: functional
[1] = system: Human immunodeficiency virus 1; experiment: Effective dose required for 50% inhibition of HIV-1 antigen production in MT-4 cultures
MT4 [2] = experiment: Cytotoxic dose required to reduce the proliferation of normal uninfected MT-4 cells by 50%; details: Homo sapiens, read-out: CD50 (the source's name)
In short: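 Cytotoxicity scored as concentration-dependent inhibition of proliferation of uninfected MT-4 cells by MTT assay. Cells grown in RPMI 1640 + 10% heat-inactivated FCS. CD50 is the mean of three independent determinations.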

MT4 [3] = experiment: Selectivity index is the ratio between CD50 and IC50 values of the compound
In short: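 Selectivity index calculated as CD50 (MTT, uninfected MT-4 cells) divided by ED50 (HIV-1 antigen ELISA, infected MT-4 cultures). Each value is the mean of three independent determinations.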

Row | SMILES | ED50 [1] [µM] | CC50 (MT4 [2]) [µM] | SI (MT4 [3])
1 | CCc1c(Cc2cc(C)cc(C)c2)n2c(nc1=O)SCC2OCCO (configuration not stated) | 19 | > 100 | >5
2 | CCc1c(Cc2ccccc2)n2c(nc1=O)SCC2OC (configuration not stated) | 36 | > 100 | >3
3 | CCc1c(Cc2cc(C)cc(C)c2)n2c(nc1=O)SCC2OC (configuration not stated) | 3 | > 100 | >33
4 | Cc1cn([C@H]2C[C@H](N=[N+]=[N-])[C@@H](CO)O2)c(=O)[nH]c1=O [ZIDOVUDINE] | 0.04 | 52 | 1300
5 | CCOCn1c(Cc2ccccc2)c(C(C)C)c(=O)[nH]c1=O [EMIVIRINE] | 0.005 | – | 28000
6 | CCOC1CSc2nc(=O)c(C(C)C)c(Cc3ccccc3)n21 (configuration not stated) | 100 | > 100 | >1
7 | C=CCSc1nc(O)c(CC)c(Cc2cc(C)cc(C)c2)n1 | 2 | 68 | 34
8 | C=CCSc1nc(O)c(C(C)C)c(Cc2ccccc2)n1 | 1.5 | > 100 | >67
9 | CCOC1CSc2nc(=O)c(CC)c(Cc3ccccc3)n21 (configuration not stated) | 46 | > 100 | >2
10 | CCOC1CSc2nc(=O)c(CC)c(Cc3cc(C)cc(C)c3)n21 (configuration not stated) | 0.7 | > 100 | >140
11 | C=CCSc1nc(O)c(CC)c(Cc2ccccc2)n1 | 1.5 | > 100 | >67
12 | COC(CSc1nc(O)c(C(C)C)c(Cc2ccccc2)n1)OC | 4 | 32 | 8
13 | CCc1c(O)nc(SCC2OCCO2)nc1Cc1cc(C)cc(C)c1 | 3 | 37 | 12
14 | CCc1c(O)nc(SCC(OC)OC)nc1Cc1cccc2ccccc12 | 32 | > 100 | >3
15 | CCOC(CSc1nc(O)c(CC)c(Cc2cc(C)cc(C)c2)n1)OCC | 21 | > 100 | >5
16 | CCc1c(Cc2cc(C)cc(C)c2)n2c(nc1=O)SCC2CBr (configuration not stated) | 2.8 | 46 | 16
